Drawing on ChEMBL document CHEMBL1122471, “1,3-Diaryltriazenes: a new class of anorectic agents” (1983), this text covers Body weight reduction for 39 compounds.

Molecules are shown by their SMILES. Bounds are passed on as bounds.

Experiment [1] relates to Rattus norvegicus. Kind of experiment: Percentage of body weight reduction in male Sprague-Dawley rats at 50 mg/kg. The format is functional. The method in brief:
(§1)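 Individually housed male CD Sprague-Dawley rats trained to eat their ration within 5 h were dosed orally once daily for 5 days, 10 vehicle controls and 10 treated. Body weight was taken daily before dosing. Reduction from concurrent controls was scored in bands: 16-30%, 31-45%, 46-60%, ≥61%.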

The test system of experiment [2] is Rattus norvegicus. Kind of experiment: Percentage of body weight reduction in male Sprague-Dawley rats at 50 mg/kg; 46-60% reduction from controls. Format: functional. Put shortly:
as §1

Experiment [3] concerns Rattus norvegicus. In words: Percentage of body weight reduction in male Sprague-Dawley rats at 25 mg/kg. Format: functional. Put shortly: as §1
In experiment [4] the test system is Rattus norvegicus. In words: Percentage of body weight reduction in male Sprague-Dawley rats at 25 mg/kg; 31-45% reduction from controls.
The test system of experiment [5] is Rattus norvegicus. Kind of experiment: Percentage of body weight reduction in male Sprague-Dawley rats at 50 mg/kg; […] reduction from controls. The format is functional. Put shortly: as §1
Experiment [6] deals with Rattus norvegicus. Kind of experiment: Percentage of body weight reduction in male Sprague-Dawley rats at 50 mg/kg; 31-45% reduction from controls. The format is functional. The method in brief:
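Individually housed male CD Sprague-Dawley rats trained to eat their ration within 5 h were dosed orally once daily for 5 days, 10 vehicle controls and 10 treated. Body weight was taken daily before dosing.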

Experiment [7] has as its system Rattus norvegicus. Kind of experiment: Percentage of body weight reduction in male Sprague-Dawley rats at 30 mg/kg. The format is functional. Put shortly:
as §1

Experiment [8] has as its system Rattus norvegicus. In words: Percentage of body weight reduction in male Sprague-Dawley rats at 50 mg/kg;. Format: functional. Put shortly:
as §1

In turn, `FC(F)(F)c1ccc(N=NNc2ccc(C(F)(F)F)cc2)cc1` yielded a Body weight reduction in the experiment with Rattus norvegicus [1] below 15%.

As to `FC(F)(F)c1cccc(N=NNc2cccc(C(F)(F)F)c2)c1`, the Body weight reduction in the experiment with Rattus norvegicus [1] is on record as below 15%.

Compound `N#Cc1ccc(C(F)(F)F)cc1NN=Nc1c(Cl)cccc1Cl` returned a Body weight reduction in the experiment with Rattus norvegicus [2] (dose 50 mg/kg) of 46%.

In the case of `COc1ccccc1N=NNc1ccccc1OC`, the Body weight reduction in the experiment with Rattus norvegicus [2] (dose 50 mg/kg) is reported as 46%.

Take `N#Cc1ccc(C(F)(F)F)cc1N=NN(C(=O)Nc1ccccc1)c1cc(C(F)(F)F)ccc1C#N`: the Body weight reduction in the experiment on Rattus norvegicus [2] (dose 50 mg/kg) is given as 46%.

`CCCC(=O)N(N=Nc1cc(C(F)(F)F)ccc1C#N)c1cc(C(F)(F)F)ccc1C#N` displayed a Body weight reduction in the experiment on Rattus norvegicus [3] above 61%.

Turning to `Cc1ccc(C#N)c(N=NNc2cc(C)ccc2C#N)c1`, the Body weight reduction in the experiment with Rattus norvegicus [1] is given as below 15%.

Take `Clc1cccc(N=NNc2cccc(Cl)c2Cl)c1Cl`: the Body weight reduction with Rattus norvegicus [4] was 31%.

Turning to `N#Cc1ccc(C(F)(F)F)cc1NN=Nc1cc(C(F)(F)F)ccc1C(=O)O`, the Body weight reduction in the experiment on Rattus norvegicus [5] turned out to be 16%.

In the experiment with Rattus norvegicus [1], `CCOC(=O)N(N=Nc1cc(C(F)(F)F)ccc1C#N)c1cc(C(F)(F)F)ccc1C#N` returned a Body weight reduction above 61%.

As for `N#Cc1ccc(C(F)(F)F)cc1NN=Nc1ccccc1`, in the experiment with Rattus norvegicus [5], the Body weight reduction is 16%.

Turning to `FC(F)(F)c1ccc(Br)c(N=NNc2cc(C(F)(F)F)ccc2Br)c1`, the Body weight reduction in the experiment on Rattus norvegicus [1] is below 15%.

`CN(N=Nc1ccccc1)c1ccccc1`: in the experiment with Rattus norvegicus [6], the Body weight reduction came to 31%.

`CC(C)C(=O)N(N=Nc1cc(C(F)(F)F)ccc1C#N)c1cc(C(F)(F)F)ccc1C#N`: in the experiment with Rattus norvegicus [3], the Body weight reduction is listed as above 61%.

For the compound `N#Cc1ccc(C(F)(F)F)cc1N=NNc1ccc(C(=O)O)cc1`, the Body weight reduction with Rattus norvegicus [5] turned out to be 16%.

In the experiment on Rattus norvegicus [1], `Clc1ccccc1N=NNc1ccccc1Cl` returned a Body weight reduction below 15%.

`N#Cc1cc(C(F)(F)F)ccc1N=NNc1ccc(C(F)(F)F)cc1C#N`: in the experiment on Rattus norvegicus [6], the Body weight reduction was found to be 31%.

Turning to `CCCNC(=O)N(N=Nc1cc(C(F)(F)F)ccc1C#N)c1cc(C(F)(F)F)ccc1C#N`, the Body weight reduction in the experiment with Rattus norvegicus [6] is 31%.

For the compound `CC(=O)N(N=Nc1cccc(C(F)(F)F)c1)c1cc(C(F)(F)F)ccc1C#N`, in the experiment with Rattus norvegicus [1], the Body weight reduction is listed as below 15%.

As to `CCOC(=O)NC(=O)N(N=Nc1cc(C(F)(F)F)ccc1C#N)c1cc(C(F)(F)F)ccc1C#N`, the Body weight reduction in the experiment with Rattus norvegicus [1] was above 61%.

As for `CC(=O)N(N=Nc1ccc(C(F)(F)F)cc1C#N)c1ccc(C(F)(F)F)cc1`, the Body weight reduction in the experiment on Rattus norvegicus [2] (dose 50 mg/kg) is 46%.

For the compound `N#Cc1ccc(C(F)(F)F)cc1N=NN(C(=O)CCl)c1cc(C(F)(F)F)ccc1C#N`, in the experiment on Rattus norvegicus [1], the Body weight reduction is listed as below 15%.

`CN(N=Nc1cc(C(F)(F)F)ccc1C#N)c1cc(C(F)(F)F)ccc1C#N` yielded a Body weight reduction with Rattus norvegicus [7] below 15%.

`N#Cc1ccccc1N=NNc1ccccc1C#N` returned a Body weight reduction in the experiment with Rattus norvegicus [8] below 15%.

For `COC(=O)c1ccc(C(F)(F)F)cc1N=NNc1cc(C(F)(F)F)ccc1C(=O)OC`, the Body weight reduction in the experiment with Rattus norvegicus [1] is given as below 15%.

Take `Clc1ccc(N=NNc2ccc(Cl)cc2)cc1`: the Body weight reduction with Rattus norvegicus [2] (dose 50 mg/kg) was found to be 46%.

Compound `CNC(=O)N(N=Nc1cc(C(F)(F)F)ccc1C#N)c1cc(C(F)(F)F)ccc1C#N` came in with a Body weight reduction in the experiment on Rattus norvegicus [2] (dose 25 mg/kg, in the assay text read “at 25 mg/kg” for “at 50 mg/kg”) of 46%.

Consider `CCCCC(=O)N(N=Nc1cc(C(F)(F)F)ccc1C#N)c1cc(C(F)(F)F)ccc1C#N`, for which the Body weight reduction in the experiment with Rattus norvegicus [2] (dose 50 mg/kg) was found to be 46%.

`N#Cc1ccc(C(F)(F)F)cc1N=NN(C(=O)c1ccccc1)c1cc(C(F)(F)F)ccc1C#N`: the Body weight reduction with Rattus norvegicus [1] was below 15%.

`FC(F)(F)c1ccccc1N=NNc1ccccc1C(F)(F)F` displayed a Body weight reduction in the experiment on Rattus norvegicus [6] of 31%.

For `N#Cc1ccc(C(F)(F)F)cc1N=NNc1cccc(C(F)(F)F)c1`, the Body weight reduction in the experiment with Rattus norvegicus [1] is listed as below 15%.

Compound `FC(F)(F)c1ccc(Cl)c(N=NNc2cc(C(F)(F)F)ccc2Cl)c1` gave a Body weight reduction with Rattus norvegicus [1] below 15%.

In the case of `CC(=O)N(N=Nc1c(Cl)cccc1Cl)c1cc(C(F)(F)F)ccc1C#N`, the Body weight reduction in the experiment with Rattus norvegicus [1] was below 15%.

Compound `N#Cc1ccc(Cl)cc1N=NNc1cc(Cl)ccc1C#N` came in with a Body weight reduction in the experiment with Rattus norvegicus [6] of 31%.

Regarding `CC(=O)N(N=Nc1ccccc1)c1ccccc1`, the Body weight reduction in the experiment on Rattus norvegicus [1] is recorded as above 61%.

In turn, `COC(=O)CC(=O)N(N=Nc1cc(C(F)(F)F)ccc1C#N)c1cc(C(F)(F)F)ccc1C#N` gave a Body weight reduction in the experiment on Rattus norvegicus [2] (dose 50 mg/kg) of 46%.

In the experiment on Rattus norvegicus [2] (dose 50 mg/kg), `CCC(=O)N(N=Nc1cc(C(F)(F)F)ccc1C#N)c1cc(C(F)(F)F)ccc1C#N` showed a Body weight reduction of 46%.

For the compound `Clc1cccc(Cl)c1N=NNc1c(Cl)cccc1Cl`, in the experiment on Rattus norvegicus [1], the Body weight reduction is reported as below 15%.

In the experiment on Rattus norvegicus [1], `CC(=O)N(N=Nc1cc(C(F)(F)F)ccc1C#N)c1cc(C(F)(F)F)ccc1C#N` came in with a Body weight reduction above 61%.
